Experimental findings from ChEMBL document CHEMBL1134798, “Pharmacological evaluation of a diarylmethylene-piperidine derivative: a new potent atypical antipsychotic?” (Bioorg Med Chem Lett, 2001) are described below.

Calls of active or inactive are those of the source. No cut-off for these calls is given here.

In experiment [1] the target is Serotonin 2 (5-HT2) receptor (Homo sapiens, UniProt P41595+P28223+P28335). Description: In vitro binding affinity for 5-hydroxytryptamine 2 receptor. Format: protein assay.
Experiment [2] deals with T1, D(4) dopamine receptor (Homo sapiens, UniProt P21917).
T1 sequence (P21917 whole entry): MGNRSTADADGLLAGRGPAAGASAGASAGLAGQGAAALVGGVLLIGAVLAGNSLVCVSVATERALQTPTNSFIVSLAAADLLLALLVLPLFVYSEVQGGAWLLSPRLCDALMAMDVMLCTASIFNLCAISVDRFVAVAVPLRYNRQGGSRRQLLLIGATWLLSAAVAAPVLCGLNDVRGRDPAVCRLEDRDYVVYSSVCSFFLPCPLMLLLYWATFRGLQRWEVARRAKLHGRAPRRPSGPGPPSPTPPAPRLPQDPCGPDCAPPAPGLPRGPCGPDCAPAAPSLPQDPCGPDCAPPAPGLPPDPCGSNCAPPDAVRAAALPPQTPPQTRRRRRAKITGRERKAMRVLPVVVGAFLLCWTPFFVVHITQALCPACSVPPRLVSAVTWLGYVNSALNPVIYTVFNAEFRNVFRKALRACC
Description: In vitro binding affinity for Dopamine receptor D4.

Experiment [3] is filed under the species Mus musculus. Description: Anticholinergic effect evaluated in mice using oxotremorine induced salivation. It counts as functional. In outline:
(§1)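 Oxotremorine 0.25 mg/kg ip induced tremors and salivation. Compounds were given ip 30 min beforehand, groups of six mice. Scoring every 5 min over 30 min. ED50 from non-linear regression.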

For experiment [4], the species on record is Mus musculus. The experiment can be described thus: Lethality in mice evaluated in IRWIN-test. Format: functional. The gist of the method: (§2)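 Irwin observational test run to a standard protocol after ip administration.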
The species named for experiment [5] is Mus musculus. The experiment can be described thus: Anticholinergic effect evaluated in mice using oxotremorine induced tremors. It counts as functional. The gist of the method: as §1
For experiment [6], the species on record is Mus musculus. The experiment can be described thus: Induction of convulsions in mice evaluated in IRWIN-test. It counts as functional. The gist of the method: as §2
Experiment [7] is filed under the species Mus musculus. Description: Induction of sedation in mice evaluated in IRWIN-test. Format: functional. In outline:
as §2

Experiment [8] has as its system Mus musculus. The experiment can be described thus: Effective dose required for inhibition of apomorphine(sc, 2.5 mg/kg ) induced climbing in mice on ip administration. It counts as functional. Conditions: route intraperitoneal. In outline: (§3)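 Apomorphine hydrochloride given sc at 2.5 mg/kg to induce climbing and stereotypy. Compounds dosed 30 min earlier, groups of eight mice. ED50 for each behaviour by non-linear regression.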

In experiment [9] the test system is Mus musculus. The experiment can be described thus: Effective dose required for inhibition of apomorphine(sc, 2.5 mg/kg ) induced climbing in mice on po administration. Format: functional. The gist of the method: (§4)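 Mice were dosed po 30 min before apomorphine hydrochloride (2.5 mg/kg sc), in groups of eight. ED50 for inhibition of climbing or stereotypy was derived by non-linear regression.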

For experiment [10], the system named is Mus musculus. Description: Effective dose required for inhibition of apomorphine(sc, 2.5 mg/kg ) induced stereotypy in mice on […]. Format: functional. The gist of the method: as §4
Experiment [11] has as its system Mus musculus. The experiment can be described thus: Effective dose required for inhibition of DOI-induced head-twitches in mice on ip administration. Format: functional. In outline: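 Head-twitches elicited by ip (±)-DOI hydrochloride, 1.6 mg/kg. Mice (groups of eight) pretreated ip 30 min before DOI. Twitches counted for 5 min starting 5 min after DOI. ED50 by non-linear regression.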

In experiment [12] the test system is Mus musculus. The experiment can be described thus: Decrease in number of avoidance responses in mice at a dose ~100 mg/kg. The following applies: at 100 mg/kg. Format: functional.
Experiment [13] concerns Mus musculus. Description: Decrease in number of avoidance responses in mice at a dose ~110 mg/kg. Format: functional.
In experiment [14] the test system is Mus musculus. The experiment can be described thus: Decrease in number of avoidance responses in mice at a dose ~115 mg/kg. Format: functional.
Experiment [15] relates to Mus musculus. Description: Decrease in number of avoidance responses in mice at a dose ~60 mg/kg. Format: functional. The following applies: at 60 mg/kg.
In experiment [16] the test system is Mus musculus. Description: Antagonistic activity on amphetamine-induced stereotypy at a dose of 100 umol/kg (p<0.05). Format: functional.
Experiment [17] relates to Mus musculus. The experiment can be described thus: Decrease in d-amphetamine-induced hyperactivity at a dose of 10 umol/kg (p<0.01). It counts as functional.
The test system of experiment [18] is Rattus norvegicus. The experiment can be described thus: Decrease in arterial blood pressure by the compound at a dose of 43.1-431 mg/kg in rats 24 hr after oral administration; No significant. Format: functional, organism-based. The following applies: Artery.
Experiment [19] has as its system Rattus norvegicus. Description: Increase in heart rate by the compound at a dose of 43.1-431 mg/kg in rats on oral administration; No significant. Format: functional, organism-based.
In experiment [20] the test system is Mus musculus. Description: Effective dose required for inhibition of apomorphine(sc, 2.5 mg/kg ) induced stereotypy in mice on ip administration. Format: functional. Conditions: route intraperitoneal. In outline:
as §3

Experiment [21] has as its system Mus musculus. The experiment can be described thus: Anticholinergic effect evaluated in mice using oxotremorine induced salivation(ip). It counts as functional. The gist of the method: (§5)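 Mice were dosed ip 30 min before oxotremorine (0.25 mg/kg ip), in groups of six. Salivation and tremors were scored every 5 min for 30 min. ED50 was derived by non-linear regression.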

Experiment [22] has as its system Mus musculus. The experiment can be described thus: Anticholinergic effect evaluated in mice using oxotremorine induced tremors(ip). It counts as functional. In outline:
as §5

For experiment [23], the system named is Mus musculus. Description: Decrease in number of avoidance responses in mice at a dose ~10 mg/kg. Conditions: at 10 mg/kg. It counts as functional.
For experiment [24], the system named is Mus musculus. Description: Decrease in number of avoidance responses in mice at a dose ~25 mg/kg. It counts as functional.
For experiment [25], the system named is Mus musculus. The experiment can be described thus: Decrease in number of avoidance responses in mice at a dose ~50 mg/kg. It counts as functional.
The subject of experiment [26] is Mus musculus. Description: Induction of catalepsy up to a dose of 160 mg/kg when administered po in mice; No induction. It counts as functional, organism-based. Further details: dose 160 mg/kg.
Experiment [27] relates to Rattus norvegicus. The experiment can be described thus: Decrease in arterial blood pressure by the compound at a dose of 32.7 mg/kg in rats 0.5-2.5h after administration. It counts as functional, Artery.
The subject of experiment [28] is Rattus norvegicus. The experiment can be described thus: Increase in heart rate by the compound at a dose of 10.5 mg/kg in rats. Format: functional.

For the compound `NC(=O)C1CCC(CN2CCC(=C(c3ccccc3)c3ccc(F)cc3)CC2)O1` (configuration not stated), the “Log Ki” value in experiment [1] is listed as -7.5. In experiment [2], the inhibition constant Ki was 158 nM. Besides, the Activity in experiment [3] came out at 20; in experiment [4], 1000; in experiment [5] it was 32; in [6], 320; in experiment [7] it was 100. For the same compound, the ED50 in experiment [8] was found to be 46 µmol/kg; in [9] it was 140 µmol/kg; in experiment [10], 290 µmol/kg; in experiment [11], 16 µmol/kg; in experiment [20] it was 69 µmol/kg. Also, the “Decrease in No. of avoidence responses” value in experiment [12] is reported as 27%; in experiment [13] it was 45%; in experiment [14] it was 80%; in [15], 12.5%. Moreover, the Decrease stood at 13% in experiment [16] and 44% in [17]. Besides, the “Decrease in arterial blood pressure” value in experiment [18] was “inactive”. In experiment [19], the “Increase in heart rate” value is “inactive”.
For `CN1CCN(C2=Nc3cc(Cl)ccc3Nc3ccccc32)CC1` [CLOZAPINE], the Activity in [21] stood at 8; in experiment [4], 320; in experiment [22] it was 12; in experiment [6] it was 180; in experiment [7] it was 3.2. The median effective dose (ED50) in experiment [8] is 28 µmol/kg; in experiment [9] it was 30 µmol/kg; in experiment [10], 62 µmol/kg; in experiment [11], 1.5 µmol/kg; in experiment [20], 67 µmol/kg. For the same compound, the “Decrease in No. of avoidence responses” value in experiment [23] is on record as 10%; in experiment [24], 65%; in experiment [25], 85%. Moreover, the Induction of catalepsy result in experiment [26] is “inactive”. For the same compound, the “Decrease in arterial blood pressure” value in experiment [27] is 32%. In experiment [28], the “Increase in heart rate” value worked out at 49%.
For the compound `O=C(CCCN1CCC(O)(c2ccc(Cl)cc2)CC1)c1ccc(F)cc1` [HALOPERIDOL], the ED50 in experiment [8] amounted to 0.32 µmol/kg; in experiment [11], 0.61 µmol/kg; in [20] it was 0.31 µmol/kg.
For `OCCOCCN1CCN(C2=Nc3ccccc3Sc3ccccc32)CC1` [QUETIAPINE] the same measures were 51 µmol/kg, 9 µmol/kg and 60 µmol/kg.

A word on the Ki: it is a measure of affinity in units of concentration, obtained from inhibition or displacement. Higher therefore signals a looser hold on the target. By ED50 is commonly meant the dose that gives a 50% effect, or the effect in half of the subjects. Low values mean an effect at a small dose, high ones a need for a large dose.
